In data set [1] the target is T1, Peroxisome proliferator-activated receptor alpha (Homo sapiens, UniProt Q07869).
T1 sequence (Q07869 whole entry): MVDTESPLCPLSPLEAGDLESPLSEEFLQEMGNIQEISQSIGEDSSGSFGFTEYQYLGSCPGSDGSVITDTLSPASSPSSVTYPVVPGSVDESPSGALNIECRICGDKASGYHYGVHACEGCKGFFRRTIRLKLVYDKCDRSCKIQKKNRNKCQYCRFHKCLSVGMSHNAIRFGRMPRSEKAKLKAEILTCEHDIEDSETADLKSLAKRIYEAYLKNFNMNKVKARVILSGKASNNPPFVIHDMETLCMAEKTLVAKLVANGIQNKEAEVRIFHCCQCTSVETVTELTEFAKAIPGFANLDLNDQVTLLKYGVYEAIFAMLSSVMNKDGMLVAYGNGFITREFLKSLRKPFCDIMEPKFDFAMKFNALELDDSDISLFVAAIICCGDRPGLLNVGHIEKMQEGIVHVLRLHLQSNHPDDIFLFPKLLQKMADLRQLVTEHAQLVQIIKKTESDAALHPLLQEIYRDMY
Put plainly: Transactivation of human GAL4-fused PPARalpha LBD expressed in African green monkey COS7 cells co-expressing 5Gal4 pGL3 TK Luc after overnight incubation by luciferase reporter gene assay. In kind it is cell-based. In a few lines:
(§1)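 Cell-based Gal-4 transactivation assay in COS-7 cells transfected with PPARα, PPARδ or PPARγ ligand-binding domain. EC50 and Emax were derived, with Emax as maximum activation in percent of control. EC50s are means of at least two independent experiments performed in triplicate.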

The target in data set [2] is T2, Peroxisome proliferator-activated receptor alpha (Homo sapiens) (UniProt Q07869).
T2 sequence (whole entry): T1 sequence (Q07869 whole entry)
Put plainly: Transactivation of human GAL4-fused PPARalpha LBD expressed in African green monkey COS7 cells co-expressing 5Gal4 pGL3 TK Luc after overnight incubation by luciferase reporter gene assay relative to fenofibric acid. Format: cell-based. In a few lines:
as §1

Data set [3] has as its target T3, Peroxisome proliferator-activated receptor delta (Homo sapiens, UniProt Q03181).
T3 sequence (Q03181 whole entry): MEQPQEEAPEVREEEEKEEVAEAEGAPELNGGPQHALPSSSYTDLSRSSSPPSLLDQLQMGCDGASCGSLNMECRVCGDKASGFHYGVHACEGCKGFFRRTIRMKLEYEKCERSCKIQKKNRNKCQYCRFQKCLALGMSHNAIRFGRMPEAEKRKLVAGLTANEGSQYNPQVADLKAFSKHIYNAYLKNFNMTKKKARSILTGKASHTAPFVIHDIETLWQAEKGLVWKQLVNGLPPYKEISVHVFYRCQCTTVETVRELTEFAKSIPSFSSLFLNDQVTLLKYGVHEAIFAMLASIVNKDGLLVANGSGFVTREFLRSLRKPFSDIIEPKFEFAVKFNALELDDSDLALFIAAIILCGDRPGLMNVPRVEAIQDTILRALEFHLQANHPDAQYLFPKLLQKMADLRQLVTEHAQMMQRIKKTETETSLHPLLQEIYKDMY
The data set is described as follows: Transactivation of human GAL4-fused PPARdelta LBD expressed in African green monkey COS7 cells co-expressing 5Gal4 pGL3 TK Luc after overnight incubation by luciferase reporter gene assay. Format: cell-based. The gist of the method: as §1

Data set [4] concerns the target T4, Peroxisome proliferator-activated receptor delta (Homo sapiens) (UniProt Q03181).
T4 sequence (whole entry): T3 sequence (Q03181 whole entry)
The data set is described as follows: Transactivation of human GAL4-fused PPARdelta LBD expressed in African green monkey COS7 cells co-expressing 5Gal4 pGL3 TK Luc after overnight incubation by luciferase reporter gene assay relative to GW501516. Format: cell-based. The gist of the method: as §1

The target of data set [5] is T5, Peroxisome proliferator-activated receptor gamma (Homo sapiens, UniProt P37231).
T5 sequence (P37231 whole entry): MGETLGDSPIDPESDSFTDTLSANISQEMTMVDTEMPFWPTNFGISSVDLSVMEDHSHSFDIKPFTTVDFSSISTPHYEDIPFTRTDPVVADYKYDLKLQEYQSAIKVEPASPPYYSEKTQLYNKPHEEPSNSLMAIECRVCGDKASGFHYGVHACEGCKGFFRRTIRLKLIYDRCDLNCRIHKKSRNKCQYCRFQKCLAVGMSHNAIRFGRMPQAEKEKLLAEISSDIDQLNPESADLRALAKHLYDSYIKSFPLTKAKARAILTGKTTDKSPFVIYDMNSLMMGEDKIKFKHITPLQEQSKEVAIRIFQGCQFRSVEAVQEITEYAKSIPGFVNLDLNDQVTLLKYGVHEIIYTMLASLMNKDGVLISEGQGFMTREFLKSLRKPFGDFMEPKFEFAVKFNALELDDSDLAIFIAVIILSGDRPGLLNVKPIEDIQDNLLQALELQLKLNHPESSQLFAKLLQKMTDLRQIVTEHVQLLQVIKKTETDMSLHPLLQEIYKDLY
Put plainly: Transactivation of human GAL4-fused PPARgamma LBD expressed in African green monkey COS7 cells co-expressing 5Gal4 pGL3 TK Luc after overnight incubation by luciferase reporter gene assay. Format: cell-based. The gist of the method:
as §1

Data set [6] addresses T6, Peroxisome proliferator-activated receptor gamma (Homo sapiens) (UniProt P37231).
T6 sequence (whole entry): T5 sequence (P37231 whole entry)
Put plainly: Transactivation of human GAL4-fused PPARgamma LBD expressed in African green monkey COS7 cells co-expressing 5Gal4 pGL3 TK Luc after overnight incubation by luciferase reporter gene assay relative to rosiglitazone. In kind it is cell-based. In a few lines: as §1

A short description of data set [7]: Cmax in C57Bl6 mouse at 10 mg/kg, po administered as single oral dose. Format: ADME, organism-based. The note with it: in vivo. In a few lines: (§2)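 Single oral dose of 10 mg/kg in methyl cellulose vehicle given to C57Bl6 mice. Plasma was sampled over a 24 h period. […]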
Data set [8] is described as follows: Tmax in C57Bl6 mouse at 10 mg/kg, po administered as single oral dose. In kind it is ADME, organism-based. The note with it: in vivo. In a few lines: as §2
Data set [9] is described as follows: AUC (infinity) in C57Bl6 mouse at 10 mg/kg, po administered as single oral dose. Format: ADME, organism-based. The note with it: in vivo. The gist of the method: as §2
A short description of data set [10]: Apparent permeability from apical to basolateral side in human Caco2 cells at 10 uM after 2 hrs by LC-MS/MS analysis. Format: ADME, cell-based, Caco-2. The note with it: Caco-2.
The nature of data set [11]: Apparent permeability from basolateral to apical side in human Caco2 cells at 10 uM after 2 hrs by LC-MS/MS analysis. Format: ADME, cell-based, Caco-2. The note with it: caco-2, 2 h, 10 µM.
Data set [12] is described as follows: Efflux ratio of apparent permeability in human Caco2 cells at 10 uM after 2 hrs by LC-MS/MS analysis. Format: ADME, cell-based, Caco-2. The note with it: Caco-2.
Data set [13] is described as follows: Aqueous solubility in fasted state simulated intestinal fluid. Format: physicochemical.
The subject of data set [14] is Rattus norvegicus. The data set is described as follows: Toxicity in Sprague-Dawley rat assessed as reduction in hematocrit level at 100 mg/kg for 4 weeks. In kind it is organism-based. The note with it: in vivo, 672 h. The gist of the method:
(§3)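 Sprague-Dawley rats were treated at 100 and 1000 mg/kg. Hematocrit and plasma volume were assessed after 4 weeks of treatment and heart weight after 6 weeks. Each was compared with the control group by one-way ANOVA followed by Dunnett's test.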

In data set [15] the test system is Rattus norvegicus. Put plainly: Toxicity in Sprague-Dawley rat assessed as increase in plasma volume at 100 mg/kg for 4 weeks by evans blue dye based assay. Format: organism-based. The note with it: in vivo, 672 h. In a few lines:
as §3

For data set [16], the system named is Rattus norvegicus. The data set is described as follows: Toxicity in Sprague-Dawley rat assessed as increase in heart weight at 100 mg/kg for 6 weeks. The note with it: in vivo, 1008 h. In kind it is organism-based. In a few lines: as §3
For data set [17], the system named is Rattus norvegicus. Put plainly: Toxicity in Sprague-Dawley rat assessed as increase in heart weight at 30 mg/kg for 6 weeks. In kind it is organism-based. The note with it: in vivo, 1008 h.
The subject of data set [18] is Rattus norvegicus. The data set is described as follows: Toxicity in Sprague-Dawley rat assessed as reduction in hematocrit level at 10 mg/kg for 4 weeks. Format: organism-based. The note with it: in vivo, 672 h.
The test system of data set [19] is Rattus norvegicus. The data set is described as follows: Toxicity in Sprague-Dawley rat assessed as increase in plasma volume at 10 mg/kg for 4 weeks by evans blue dye based assay. The note with it: in vivo, 672 h. Format: organism-based.
Data set [20] concerns Rattus norvegicus. Put plainly: Toxicity in Sprague-Dawley rat assessed as increase in heart weight at 10 mg/kg for 6 weeks. In kind it is organism-based. The note with it: in vivo, 1008 h.

Values after ≈ are worked out from the molar mass of the structure shown.

This is an account of results in ChEMBL document CHEMBL4020830, “Design, Synthesis, and Evaluation of a Novel Series of Indole Sulfonamide Peroxisome Proliferator Activated Receptor (PPAR) α/γ/δ Triple Activators: Discovery of Lanifibranor, a New Antifibrotic Clinical Candidate” (J Med Chem, 2018).

As to `O=C(O)CCCc1cc2cc(Cl)ccc2n1S(=O)(=O)c1ccccc1`, the EC50 in data set [1] was 0.956 µM; in data set [3], 0.645 µM; in [5], 0.284 µM. The figures for the Emax in data set [2], in [4] and in data set [6] were 51%, 46% and 46%, respectively. The concentration in data set [7] peaked (Cmax) at 11800 ng/mL. Further, the Tmax in [8] is 1 h. In addition, the AUC(0-inf) in data set [9] came out at 51100 ng·h/mL.

As to `CC(=O)CC(c1ccccc1)c1c(O)c2ccccc2oc1=O` (centres undefined) [WARFARIN], the Papp A→B at 2 h, 10 µM in [10] is 39.8 ×10⁻⁶ cm/s. Also, in [11], the Papp was found to be 0.7 ×10⁻⁶ cm/s. In addition, the efflux ratio at 2 h, 10 µM in data set [12] worked out at 0.02. In addition, the solubility in data set [13] was 56 µM (≈ 17.3 µg/mL).

For `COc1ccc(OC(=O)N(CC(=O)O)Cc2ccc(OCCc3nc(-c4ccccc4)oc3C)cc2)cc1` [MURAGLITAZAR], the Activity result in data set [14], in data set [15] and in data set [16] was “Toxic” throughout.

Consider `CN(CCOc1ccc(CC2SC(=O)NC2=O)cc1)c1ccccn1` (centres undefined) [ROSIGLITAZONE], for which the Activity result in data set [17] is reported as “Toxic”.

Consider `CCO[C@@H](Cc1ccc(OCCc2ccc(OS(C)(=O)=O)cc2)cc1)C(=O)O` [TESAGLITAZAR], for which the Activity result in data set [18], in data set [19] and in data set [20] was “Toxic” throughout.

Consider `Cc1nc2cc(S(=O)(=O)n3c(CCCC(=O)O)cc4cc(Cl)ccc43)ccc2s1`, for which the results for the half-maximal effective concentration (EC50) in data set [1], in data set [3] and in data set [5] were 2.36 µM, 1.1 µM and 0.175 µM, respectively. Further, the Emax in data set [2] amounted to 22%; in [4], 20%; in data set [6] it was 39%.

Turning to `COc1cccc(S(=O)(=O)n2c(CCCC(=O)O)cc3cc(C(F)(F)F)ccc32)c1`, the figures for the EC50 in [1], in data set [3] and in [5] were 1.16 µM, 1.61 µM and 0.065 µM, respectively. Also, the Emax in [2] came to 37%; in data set [4], 28%; in data set [6] it was 46%.

For `Cc1ccc(S(=O)(=O)n2c(CCCC(=O)O)cc3cc(Cl)ccc32)cc1`, the EC50 in data set [1] is more than 5 µM; in data set [3] it was 1.08 µM; in data set [5], 0.277 µM. For the same compound, the values for the Emax in data set [2], in data set [4] and in data set [6] were 36%, 29% and 30%, respectively.

For the compound `O=C(O)CCCc1cc2cc(C(F)(F)F)ccc2n1S(=O)(=O)c1cccc(OC(F)(F)F)c1`, the EC50 in data set [1] was 2.76 µM; in data set [3] it was 1.14 µM; in data set [5], 0.201 µM. For the same compound, the Emax in data set [2] amounted to 50%; in [4], 23%; in data set [6], 39%.
